Laboratory results as given in article PMC8599380 (European Journal of Drug Metabolism and Pharmacokinetics, 2021).
Where two headings read alike, the source gives them in different places.

What was measured:
[1] = mouse plasma; cited from earlier work
[2] = Population pharmacokinetic model; assay type: in vivo, human
Procedure, shortened: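 Patients dosed orally three or four times weekly; 28-day cycles of 3 weeks dosing then 7 days off. Plasma sampled pre-dose to 24 h on day 1, 5 and/or 19 (882 concentrations). FOCE-I estimation; lag-time and transit absorption models tested; exponential IIV; additive residual error on log data. Median-normalized power covariate models; forward P<0.05, backward P 0.01; bootstrap evaluation.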

[3] = cited from earlier work
[4] = tested on: patients with hematologic and solid tumor malignancies; conditions: cited from earlier work
[5] = cited from earlier work; remark: listed apart in the source
[6] = oral flat dose, preliminary phase 1 data

## CC(C)[C@H](C(=O)Nc1ccc(C(=O)NO)cc1)c1ccccc1 [REC-2282]
[1]
  bound to plasma proteins: 96%
[2]; 55 patients, 20 mg to 80 mg
  variability in dose-normalized AUC: 24.1%
  variability in dose-normalized Cmax: 29.6%
[2]; flat doses 20 mg to 80 mg
  dose proportionality of pharmacokinetics: dose-proportional
[3]; mice, preclinical, ref unpublished data
  oral bioavailability: 26%
[3]; mouse urine
  dose recovered in urine: 1.4%
[4]; 27 patients enrolled
  clinical response: minimal response to progressive disease
  most common adverse event: dose-dependent cytopenias
[4]
  observed dose-limiting toxicities: grade 4 thrombocytopenia, febrile neutropenia and grade 3 neutropenia with infection and grade 4 psychosis
[4]; [6]
  coefficient of variation (CV) in apparent oral clearance among dose levels: 36 to 76%
  coefficient of variation (CV) in peak concentrations among dose levels: 24–66%
[4]; patients with NF2 and meningiomas
  median progression-free survival: 9.1 months
[4]; solid tumors
  median progression-free survival: 3.6 months
[5]; rat urine
  dose recovered in urine: 5%
[5]; rats, preclinical, ref unpublished data
  oral bioavailability: 100%
